ChEMBL document CHEMBL4396943, “The tetrahydroxanthone-dimer phomoxanthone A is a strong inducer of apoptosis in cisplatin-resistant solid cancer cells” (Bioorg Med Chem, 2019)
Activity calls are given as the source filed them. The calls are words filed in the database; no cut-off is given here.

Assays:
A2780cisR [1] = assay: Reduction of H2O2-induced ROS generation in human A2780cisR cells at 316 nM incubated for 18 hrs by H2DCFDA staining based flow cytometry; assay type: functional, cell-based
Method in brief: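 Cells plated overnight in growth medium (approx. 150,000 cells/well), exposed to compound for 18 h. Then washed with PBS and moved to phenol red-free RPMI-1640 without FBS or antibiotics. Loaded with 10 µM H2DCF-DA, 30 min, 37 °C, dark. One aliquot then given 250 µM H2O2 for 1 h at 37 °C in the dark. DCF fluorescence read by flow cytometry; three independent experiments.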

J82 [2] = assay: Induction of apoptosis in human J82 cells assessed as accumulation in subG1 phase at 5 uM incubated for 24 hrs by propidium iodide staining based flow cytometry relative to control; assay type: functional
Method in brief: (§1)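 About 100,000 cells/well plated; after one day, treated 24 h. Cells lysed in hypotonic buffer (0.1% sodium citrate, 0.1% Triton X-100, 100 µg/ml propidium iodide) and kept overnight at 4 °C in the dark. Sub-G1 fraction measured by flow cytometry. Medium as control, cisplatin as positive control.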

A2780cisR [3] = assay: Induction of apoptosis in human A2780cisR cells assessed as accumulation in subG1 phase at 1 uM incubated for 24 hrs by propidium iodide staining based flow cytometry relative to control; assay type: functional; method in brief: as §1
K562 = assay: Antiproliferative activity against human K562 cells assessed as reduction in cell viability incubated for 72 hrs by MTT assay; assay type: functional, cell-based; details: K562, 72 h
Method in brief: (§2)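 Cells seeded overnight in 96-well plates, then exposed to increasing concentrations (compound dissolved in DMSO, diluted in medium) for the stated time. MTT (5 mg/ml in PBS) added for 15 min, formazan dissolved in DMSO, absorbance read at 544 nm minus 690 nm background. IC50 = concentration giving 50% signal decrease. At least three independent experiments in triplicate.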

A2780cisR [4] = assay: Induction of apoptosis in human A2780cisR cells assessed as decrease in mitochondrial membrane potential at 1 uM incubated for 24 hrs by TMRE staining based flow cytometry; assay type: functional, cell-based
Method in brief: (§3)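 Cells seeded overnight; complete medium swapped for FBS-free medium just before treatment to avoid TMRE ester cleavage. Exposure to PXA for 1 h, 2 h or 24 h. TMRE staining 20 min, cells collected by trypsinisation, ΔΨm read by flow cytometry. Medium served as negative control, 20 µM CCCP as positive control. Mean ± SEM reported.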

HCT-116 = assay: Antiproliferative activity against human HCT116 cells assessed as reduction in cell viability incubated for 72 hrs by MTT assay; assay type: functional, cell-based; details: HCT-116, 72 h; method in brief: as §2
J82 [5] = assay: Induction of apoptosis in human J82 cells assessed as nuclear condensation by measuring reduced size and increased intensity of nuclei at 50 uM incubated for 24 hrs by hoechst 33342 staining based fluorescence microscopy; assay type: functional, cell-based
A2780 [6] = assay: Induction of apoptosis in human A2780 cells assessed as decrease in claspin expression at 5 uM incubated for 24 hrs by proteome profiler analysis; assay type: functional, cell-based
Method in brief: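 A2780 cells treated 24 h with 5 µM, then apoptosis-related proteins read on an antibody array (Proteome Profiler human apoptosis array) per kit instructions.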

A2780 [7] = assay: Induction of apoptosis in human A2780 cells assessed as nuclear condensation by measuring reduced size and increased intensity of nuclei at 10 uM incubated for 24 hrs by hoechst 33342 staining based fluorescence microscopy; assay type: functional, cell-based
A2780 [8] = assay: Induction of apoptosis in human A2780 cells assessed as decrease in mitochondrial membrane potential at 1 uM incubated for 24 hrs by TMRE staining based flow cytometry; assay type: functional, cell-based
Method in brief: (§4)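 Cells seeded overnight; medium switched to FBS-free just before treatment to avoid TMRE ester cleavage. Exposure 1 h, 2 h or 24 h, then TMRE staining for 20 min. Cells trypsinized, centrifuged at 4 °C and read by flow cytometry. Medium as negative control, 20 µM CCCP as positive control. […]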

A2780cisR [9] = assay: Potency index, ratio of cisplatin IC50 to compound IC50 for antiproliferative activity in human A2780cisR cells assessed as reduction in cell viability incubated for 72 hrs by MTT assay; assay type: functional
Method in brief: (§5)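 Cells seeded in 96-well plates overnight, exposed 72 h to increasing concentrations. MTT (5 mg/ml) added for 15 min, formazan dissolved in DMSO, absorbance read at 544 nm with 690 nm background subtracted. IC50 is the concentration reducing signal by 50%. Three independent experiments in triplicate. CisR sublines made by weekly intermittent cisplatin exposure for 24–30 weeks.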

J82 [10] = assay: Cell cycle arrest in human J82 cells assessed as accumulation at G1 phase at 10 uM incubated for 24 hrs by propidium iodide staining based flow cytometry (reference value: 69.6%); assay type: functional
Method in brief: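 After 24 h exposure, cells washed in ice-cold PBS. About 2 million cells fixed in cold 70% ethanol at −20 °C for at least 24 h. Stained with 0.1% Triton X-100, 200 µg/ml RNase A and 20 µg/ml propidium iodide in PBS, 15 min at 37 °C in the dark. DNA content read by flow cytometry with doublet discrimination. Medium as untreated control, paclitaxel as G2/M control. Three independent experiments.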

J82 [11] = assay: Induction of apoptosis in human J82 cells assessed as depolarization of mitochondrial membrane potential incubated for 1 hr by TMRE staining based flow cytometry; assay type: functional, cell-based; method in brief: as §3
J82 [12] = assay: Induction of apoptosis in cisplatin resistant human J82 cells assessed as accumulation in subG1 phase at 5 uM incubated for 24 hrs by propidium iodide staining based flow cytometry relative to control; assay type: functional
Method in brief: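 Cells plated in 24-well plates (about 100,000/well) for one day, then treated 24 h. Where used, caspase inhibitor Q-VD-OPh (20 µM) was added 1 h before. Cells lysed in hypotonic buffer (0.1% sodium citrate, 0.1% Triton X-100, 100 µg/ml propidium iodide) overnight at 4 °C in the dark. Sub-G1 fraction read by flow cytometry. Medium control, cisplatin positive control.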

KYSE-510 = assay: Potency index, ratio of cisplatin IC50 to compound IC50 for antiproliferative activity in human KYSE-510 cells assessed as reduction in cell viability incubated for 72 hrs by MTT assay; assay type: functional; method in brief: as §5
A2780cisR [13] = assay: Antiproliferative activity against human A2780cisR cells assessed as reduction in cell viability incubated for 24 hrs by MTT assay; assay type: functional, cell-based; method in brief: as §2
A2780cisR [14] = assay: Induction of apoptosis in human A2780cisR cells assessed as depolarization of mitochondrial membrane potential incubated for 2 hrs by TMRE staining based flow cytometry; assay type: functional, cell-based; method in brief: as §3
MDA-MB-231 = assay: Potency index, ratio of cisplatin IC50 to compound IC50 for antiproliferative activity in cisplatin-resistant human MDA-MB-231 cells assessed as reduction in cell viability incubated for 72 hrs by MTT assay; assay type: functional; method in brief: as §5
J82 [15] = assay: Induction of apoptosis in cisplatin resistant human J82 cells assessed as depolarization of mitochondrial membrane potential incubated for 1 hr by TMRE staining based flow cytometry; assay type: functional, cell-based; method in brief: as §4
A2780 [16] = assay: Induction of apoptosis in human A2780 cells assessed as increase in activation of caspase 3/7 at 10 uM incubated for 24 hrs by hoechst 33342 staining based fluorescence microscopy (reference value: 1.4%); assay type: functional

CC(=O)OC[C@]12Oc3c(-c4ccc(O)c5c4O[C@@]4(COC(C)=O)C(=C(O)C[C@@H](C)[C@H]4OC(C)=O)C5=O)ccc(O)c3C(=O)C1=C(O)C[C@@H](C)[C@H]2OC(C)=O [PHOMOXANTHONE A]
inhibition (A2780cisR [1]): inactive | Activity (J82 [2]): 53% | Activity (A2780cisR [3]): 70% | IC50 (K562): 1860 nM | Activity (A2780cisR [4]): Active | IC50 (HCT-116): 1820 nM | Activity (J82 [5]): Active | Activity (A2780 [6]): Active | Activity (A2780 [7]): Active | Activity (A2780 [8]): Active | Ratio IC50 (A2780cisR [9]): 9 | Activity (J82 [10]): 70.9% | Activity (J82 [11]): Dose-dependent effect | IC50 (J82 [11]; J82, 1 h): 3750 nM | Activity (J82 [12]): 35% | Ratio IC50 (KYSE-510): 2 - 10 | IC50 (A2780cisR [13]; read-out: IC50): 1880 nM | IC50 (A2780cisR [13]; read-out: pIC50 (converted)): 1860 nM | Activity (A2780cisR [14]): Dose-dependent effect | IC50 (A2780cisR [14]): 860 nM | Ratio IC50 (MDA-MB-231): 2 - 10 | Activity (J82 [15]): Dose-dependent effect | IC50 (J82 [15]; J82, 1 h): 3120 nM | Activity (A2780 [16]): 83%
